Hits are enriched below; roughly 2.3% of the tested compounds scored in any of these assays.
TRPC4 block = inhibitors of mouse TRPC4 channel; Q9QUQ5; hit rate 0.39% among 300,000; HEK293 TRPC4beta/mu-opioid, DAMGO-evoked Fluo4 calcium flux; stronger effect = lower value; AID 2247; B-score at 10 µM;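 active = B-score over 3 SD under the library average, no early fluorescence shift, positive overall ratio signal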
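Signal: kinetic Fluo4 fluorescence imaging of calcium influx. Material: stable TRPC4beta/mu-opioid receptor HEK293 cells. Probe or stimulus: DAMGO in two steps, submaximal then maximal.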
TRPC4 agonist = opens the mouse TRPC4 cation channel | Q9QUQ5 | HEK293 TRPC4beta/mu-opioid, Fluo4 calcium fluorescence; stronger effect = higher value | B-score at 10 µM | hit rate 0.49% among 310,000;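 active = B-score above 5 SD of library B-scores, and initial fluorescence ratio not above library mean plus 5 SD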;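 also: positive B-score marks a calcium rise read as TRPC4 activation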
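Assay system: HEK293 cells stably co-expressing mouse TRPC4beta and mu-opioid receptor / Timing: Fluo4 dye loading 45 min at room temperature, 110 s recording / Signal: Fluo4 calcium-sensitive dye fluorescence, kinetic, 1 Hz baseline / Read-out: integrated baseline-normalised fluorescence ratio, converted to per-well B score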
TRPC4 potent = allosteric potentiators of mouse TRPC4 channel | AID 2227 | hit rate 0.42% among 310,000 | Q9QUQ5 | B-score at 10 µM | HEK293 TRPC4beta/mu-opioid, DAMGO EC20, Fluo-4 Ca2+ flux; stronger effect = higher value;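 active = B-score of calcium response area above 5 SD of library B-scores, with initial fluorescence ratio within 5 SD of library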
TRPC6 act = mouse TRPC6 channel activation | Q61143 | HEK293-TRPC6 membrane potential dye fluorescence; stronger effect = higher value | B-score at 10 µM | hit rate 0.13% among 310,000;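 active = B-score of the integrated fluorescence ratio above library mean plus 3 SD, and starting fluorescence ratio within library mean plus 5 SD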;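 also: higher score means more depolarization so channel activation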
TRPC6 inhibitor = mouse TRPC6 channel inhibition. HEK293-TRPC6, membrane potential dye, ACh-evoked depolarization; stronger effect = lower value. Q61143. B-score at 10 µM. AID 2553. hit rate 1.1% among 310,000;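 active = B-score under library mean minus 3 SD, initial fluorescence not abnormally high, positive integrated signal ratio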;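 also: B-score derived from integrated fluorescence ratio over the kinetic read; more negative B-score means stronger inhibition of depolarization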
TRPC4 spec 2 = second check of whether TRPC6 inhibitors also affect mouse TRPC4; shares compounds with TRPC6 inhibitor; HEK293 TRPC4/MOR, membrane potential dye fluorescence; channel activated by saturating DAMGO dose; inhibition, % at 10 µM; hit rate 42% among 920;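 active = compounds whose fluorescence signal differed from control wells by over 3 SD, either direction, in both duplicate plates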
TRPC4 spec = mouse TRPC4 off-target activity of TRPC6 inhibitors | shares compounds with TRPC6 inhibitor | HEK293 TRPC4/mu-opioid, membrane potential fluorescence | activity change, negative = inhibition, % at 10 µM | hit rate 61% among 920 | AID 2777;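 active = rise or fall in signal beyond 3 SD of buffer-only wells in both replicate plates, either sign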;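 also: integrated kinetic ratio of fluorescence range over baseline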
HEK293 MPD ctr 2-1 = parental HEK293 nonspecific activity of TRPC6 inhibitors, second screen; shares compounds with TRPC6 inhibitor; parental HEK293 membrane potential dye fluorescence; maximal acetylcholine challenge after compound addition; signal change vs control, % at 10 µM; hit rate 31% among 920; AID 2779;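 active = membrane potential signal moving either way by over 3 SD of the maximum-effect control, in both duplicate plates, meaning non-specific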
HEK293 MPD ctr-1 = checks TRPC6 inhibitor effects in parental HEK293 cells | hit rate 60% among 920 | parental HEK293 membrane potential dye fluorescence | membrane potential signal change, % at 10 µM | shares compounds with TRPC6 inhibitor;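 active = membrane potential signal shifting up or down by more than 3 SD of buffer-only wells, on both duplicate plates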
HEK293 MPD ctr-2 = checks TRPC6 modulator effects in parental HEK293 cells; shares compounds with TRPC6 inhibitor; membrane potential dye fluorescence; membrane potential signal change, % at 10 µM; hit rate 51% among 2,400; AID 488924;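 active = membrane potential signal moves up or down beyond 5 SD from buffer-only wells, on both duplicate plates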
HEK293 MPD ctr 2-2 = second check of TRPC6 modulator effects in parental HEK293 cells; inhibition, % at 10 µM; hit rate 14% among 2,400; shares compounds with TRPC6 inhibitor; AID 488926; membrane potential dye fluorescence; after compound, maximal acetylcholine stimulation;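 active = membrane potential signal drops by more than 5 SD from the mean control signal, in both duplicate plates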
TRPC4 ctr mod = selectivity of TRPC6 modulators against mouse TRPC4. HEK293 TRPC4/mu-opioid, membrane potential fluorescence. hit rate 69% among 2,400. percent change from control (negative = decrease, positive = increase), % at 10 µM. shares compounds with TRPC6 inhibitor. AID 488927;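 active = membrane potential signal moved up or down beyond 5 SD of buffer control wells, in both duplicate plates, actives on both sides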
TRPC4 ctr inh 2 = second check of whether TRPC6 modulators also affect mouse TRPC4; shares compounds with TRPC6 inhibitor; AID 488928; hit rate 55% among 2,400; HEK293 TRPC4/mu-opioid, membrane potential dye fluorescence; stimulated with maximal-effect DAMGO; inhibition, % at 10 µM;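 active = drop in membrane potential signal beyond 5 SD of the control wells in both duplicate plates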;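 also: TRPC4 counter screen for TRPC6 hits run under conditions tuned for TRPC6 not TRPC4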
TRPC6 block conf = mouse TRPC6 inhibitor confirmation | shares compounds with TRPC6 inhibitor | HEK293-TRPC6, membrane potential dye, ACh-evoked depolarization | inhibition, % at 10 µM | hit rate 43% among 3,300 | AID 488960;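 active = fluorescence ratio falls more than 5 SD below the full-stimulation control mean, in both duplicate runs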;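 also: integrated fluorescence ratio of peak minus minimum over baseline after agonist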
TRPC6 act confirm = confirmation of mouse TRPC6 activators | activation, % at 10 µM | HEK293-TRPC6 membrane potential dye fluorescence, FDSS | hit rate 11% among 2,800 | shares compounds with TRPC6 inhibitor;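 active = ratio signal rise beyond 5 SD above unstimulated control wells' mean, seen in both duplicate runs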
A number is an active result; . = inactive; / = not tested or not shown.

SMILES	TRPC4 block	TRPC4 agonist	TRPC4 potent	TRPC6 act	TRPC6 inhibitor	HEK293 MPD ctr-2	HEK293 MPD ctr 2-2	TRPC4 ctr mod	TRPC4 ctr inh 2	TRPC6 block conf	others
COc1cc2c(cc1NC(=O)Nc1ccc(C)cc1)oc1ccccc12	.	.	.	.	.	/	/	/	/	/
O=C(Nc1cccnc1)c1cnn2cccnc12	.	.	.	.	-5.2	-96%	.	-10%	.	.	TRPC6 act confirm=.
Cc1ccccc1OCCC(=O)OCC(=O)NC1CC1	.	.	.	.	.	/	/	/	/	/
COc1ccc(/C(C)=N/NC(=O)Cn2nc([N+](=O)[O-])cc2C)cc1	.	.	.	.	.	/	/	/	/	/
N=c1c(C(=O)NCc2ccco2)cc2c(=O)n3ccccc3nc2n1CCc1ccccc1	.	.	.	.	-5.81	-80.5%	.	-29.5%	52.0%	45.5%	TRPC6 act confirm=.
CCOc1cc(S(=O)(=O)N2CCCCCC2)ccc1F	.	.	.	.	-6.72	/	/	/	/	.	TRPC4 spec 2=.;TRPC4 spec=.;HEK293 MPD ctr 2-1=.;HEK293 MPD ctr-1=.;TRPC6 act confirm=.
CC(=O)c1ccc(N2CCN(S(=O)(=O)c3c(C)[nH]c(C)c3C(=O)N3CCCC3)CC2)cc1	.	.	.	.	.	/	/	/	/	/
O=C(CCNC(=O)c1ccco1)Nc1ccc(Cl)cc1F	.	.	.	.	.	/	/	/	/	/
Cc1cc(=O)oc2c(C)c(OCC(=O)NCCCn3ccnc3)ccc12	.	.	.	.	-6.6	-192%	.	-32%	30%	.	TRPC6 act confirm=.
N#Cc1ccc(C2=NC(C(F)(F)F)(C(F)(F)F)c3c(n(Cc4ccco4)c(=O)[nH]c3=O)N2)cc1	.	.	.	.	-8.33	/	/	/	/	.	TRPC4 spec 2=.;TRPC4 spec=-11.7%;HEK293 MPD ctr 2-1=.;HEK293 MPD ctr-1=-128.0%;TRPC6 act confirm=.
CC(C)Cc1ccc(CN2CCCC(NC(=O)CCN3CCCO3)C2)cc1 (configuration not stated)	.	.	.	.	.	/	/	/	/	/
CC1CCCCC1NC(=O)C1CCN(S(=O)(=O)c2cccc3nonc23)CC1 (configuration not stated)	.	.	.	.	.	/	/	/	/	/
CCN(CC)CCCCNc1ncc2cc(-c3cc(OC)cc(OC)c3)c(NC(=O)NC(C)(C)C)nc2n1	.	.	.	.	-5.55	.	.	.	43.0%	54.5%	TRPC6 act confirm=.
Cc1ccccc1C(=O)NCCSc1ccccc1	.	.	.	.	-7.5	/	/	/	/	.	TRPC4 spec 2=.;TRPC4 spec=3.9%;HEK293 MPD ctr 2-1=.;HEK293 MPD ctr-1=2.1%;TRPC6 act confirm=.
Cc1ccc(NC(=O)CSC2=NN3CCCC(=O)N=C3S2)cc1Cl	.	.	.	.	.	/	/	/	/	/
Cc1cc(C)nc(/N=C(\N)N2CCc3ccccc32)n1	.	.	.	.	-6.36	.	.	-11.5%	46.0%	.	TRPC6 act confirm=.
COc1ccc(OCC(=O)OC2CCN(C)CC2)cc1	.	.	.	.	.	/	/	/	/	/
OCC(Cc1ccccc1)Nc1c2ccccc2nc2ccccc12 (configuration not stated)	.	.	.	.	-8.99	.	.	-88.0%	69.5%	54.5%	TRPC6 act confirm=.
Cc1ccc2c(C)c(C(=O)N3CCN(c4cnccn4)CC3)oc2c1C	.	.	.	.	.	/	/	/	/	/
COc1ccccc1CNC1CCCc2ccccc21 (configuration not stated)	.	.	.	.	-7.43	/	/	/	/	64.8%	TRPC4 spec 2=.;TRPC4 spec=19.9%;HEK293 MPD ctr 2-1=.;HEK293 MPD ctr-1=9.1%
Cc1cc(C)nc(/N=C(\N)Nc2ccc(F)c([N+](=O)[O-])c2)n1	.	.	.	.	-6.43	-185.0%	.	-25.0%	31.5%	.	TRPC6 act confirm=.
CC(C)(C)n1ncc2c(=O)n(CC(=O)NCCc3ccccc3)cnc21	/	.	.	.	.	/	/	/	/	/
COc1ccc(N2CCN(C(=O)c3ccc(CNS(=O)(=O)c4cc(C)ccc4C)cc3)CC2)cc1	.	.	.	.	.	/	/	/	/	/
COc1ccc(NC(C)C(=O)N/N=C/c2ccccc2OCc2cccc(Br)c2)cc1 (configuration not stated)	.	.	.	.	.	/	/	/	/	/
O=C(COc1cc2oc(=O)c3c(c2cc1Cl)CCC3)NCc1ccccn1	.	.	.	.	.	/	/	/	/	/
SMILES	TRPC4 block	TRPC4 agonist	TRPC4 potent	TRPC6 act	TRPC6 inhibitor	HEK293 MPD ctr-2	HEK293 MPD ctr 2-2	TRPC4 ctr mod	TRPC4 ctr inh 2	TRPC6 block conf	others
COCCCNC(=O)CCC(=O)Nc1ccc2nc(N3CCOCC3)cc(C)c2c1	.	.	.	.	-6.8	/	/	/	/	64%	TRPC4 spec 2=.;TRPC4 spec=-28%;HEK293 MPD ctr 2-1=.;HEK293 MPD ctr-1=-360%;TRPC6 act confirm=.
O=C1CCC(c2ccccc2)(C2CCN(Cc3ccccc3)CC2)C(=O)N1 (configuration not stated)	.	.	.	.	-6.29	95.5%	84.5%	20.5%	35.0%	74.5%
CCCN(CCC)CCCNc1ccc2nnc(-c3ccc(F)cc3)n2n1	.	94	.	.	-5.1	-190%	.	-17%	36%	.	TRPC6 act confirm=.
Cc1ccc(C(=O)NNC2=Nc3cccc4cccc2c34)cc1	.	.	.	.	-5.33	.	.	.	.	.	TRPC6 act confirm=.
CCN(Cc1ccncc1)Cc1nc(Cc2ccccc2Cl)no1	.	.	.	.	.	/	/	/	/	/
O=C(CSc1nccc(=O)[nH]1)N1CCN(c2ccccc2)CC1	.	.	.	.	.	/	/	/	/	/
COc1ccc(-c2cc3nc(C)cc(N)n3n2)cc1	.	.	.	.	-5.03	-143.0%	.	-21.5%	.	.	TRPC6 act confirm=.
CC1Sc2ccc(S(=O)(=O)NCCc3ccc(Cl)cc3)cc2NC1=O (configuration not stated)	.	.	.	.	.	/	/	/	/	/

Source: PubChem
